Activity, MED50 and TD50 data for four compounds are collected here from ChEMBL document CHEMBL3396946, “Design, synthesis and pharmacological evaluation of N-[4-(4-(alkyl/aryl/heteroaryl)-piperazin-1-yl)-phenyl]-carbamic acid ethyl ester derivatives as novel anticonvulsant agents” (Bioorg Med Chem Lett, 2015).

Calls of active or inactive are those of the source. No cut-off for these calls is given here.

In data set [1] the test system is Mus musculus. The data set is described as follows: Anticonvulsant activity in Swiss albino mouse assessed as reduction in clonic seizures at 300 mg/kg, ip after 4 hrs by subcutaneous pentylenetetrazole seizure test. It counts as functional, organism-based. Further details: dose 300 mg/kg. In a few lines: (§1)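 Adult male Swiss albino mice; test agents given i.p. at 30, 100 and 300 mg/kg, with animals examined 0.5 h and 4.0 h after injection. Value is the minimal dose protecting half or more of the mice; a dash means no activity at 300 mg/kg.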

In data set [2] the test system is Mus musculus. In words: Anticonvulsant activity in intraperitoneally dosed Swiss albino mouse assessed as reduction in clonic seizures after 0.5 hrs by subcutaneous pentylenetetrazole seizure test. It counts as functional. In a few lines:
as §1

Data set [3] in a line: Neurological toxicity in intraperitoneally dosed Swiss albino mouse assessed as motor impairment after 0.5 hrs by rotarod test. It counts as organism-based. The settings on record: in vivo, ip, read-out: MTD50. On the technique in general: In the rotarod test animals must keep their balance on a rotating rod.
The subject of data set [4] is Mus musculus. The data set is described as follows: Anticonvulsant activity in intraperitoneally dosed Swiss albino mouse assessed as reduction in electrical stimulus-induced seizures after 0.5 hrs by maximal electroshock seizure test. The format is functional. The method, boiled down: as §1
(Protection in the maximal electroshock model is a classic sign of anticonvulsant action.)

A short description of data set [5]: Neurological toxicity in intraperitoneally dosed Swiss albino mouse assessed as motor impairment after 4 hrs by rotarod test. The format is organism-based. To be noted: in vivo, ip, read-out: MTD50.
Data set [6] has as its system Mus musculus. In words: Anticonvulsant activity in intraperitoneally dosed Swiss albino mouse assessed as reduction in electrical stimulus-induced seizures after 4 hrs by maximal electroshock seizure test. It counts as functional. The method, boiled down: as §1
Data set [7] concerns Mus musculus. In words: Toxicity in Swiss albino mouse assessed as induction of myoclonic jerks at 100 mg/kg, ip after 0.5 hrs during subcutaneous pentylenetetrazole seizure test. The arrangement: dose 100 mg/kg. It counts as organism-based.
The subject of data set [8] is Mus musculus. In words: Anticonvulsant activity in intraperitoneally dosed Swiss albino mouse assessed as reduction in clonic seizures after 4 hrs by subcutaneous pentylenetetrazole seizure test. The format is functional. The method, boiled down: as §1
In data set [9] the test system is Mus musculus. In words: Anticonvulsant activity in Swiss albino mouse assessed as reduction in electrical stimulus-induced seizures at 300 mg/kg, ip after 0.5 hrs by maximal electroshock seizure test. It counts as functional, organism-based. Further details: dose 300 mg/kg. In a few lines: as §1
The subject of data set [10] is Mus musculus. The data set is described as follows: Toxicity in Swiss albino mouse assessed as induction of myoclonic jerks at 100 mg/kg, ip after 4 hrs during subcutaneous pentylenetetrazole seizure test. It counts as organism-based. The arrangement: dose 100 mg/kg.
Data set [11] deals with Mus musculus. In words: Neurological toxicity in Swiss albino mouse assessed as motor impairment at 300 mg/kg, ip after 0.5 hrs by rotarod test. The format is organism-based. The arrangement: dose 300 mg/kg, route intraperitoneal. To be noted: in vivo. The method, boiled down: (§2)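 Adult male Swiss albino mice dosed i.p. at 30, 100 and 300 mg/kg, examined at 0.5 h and 4.0 h. Neurotoxicity is scored as failure to hold onto the rotating rod, with three successive trials. Value is the minimal dose active in half or more of the mice.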

The subject of data set [12] is Mus musculus. The data set is described as follows: Anticonvulsant activity in Swiss albino mouse assessed as reduction in clonic seizures at 300 mg/kg, ip after 0.5 hrs by subcutaneous pentylenetetrazole seizure test. It counts as functional, organism-based. Further details: dose 300 mg/kg. In a few lines:
as §1

Data set [13] has as its system Mus musculus. The data set is described as follows: Neurological toxicity in Swiss albino mouse assessed as motor impairment at 300 mg/kg, ip after 4 hrs by rotarod test. It counts as organism-based. The arrangement: dose 300 mg/kg, route intraperitoneal. The settings on record: in vivo. In a few lines: as §2
The subject of data set [14] is Mus musculus. In words: Toxicity in Swiss albino mouse assessed as induction of sedation at 300 mg/kg, ip after 0.5 hrs during subcutaneous pentylenetetrazole seizure test. The format is organism-based. The arrangement: dose 300 mg/kg.
Data set [15] deals with Mus musculus. In words: Toxicity in Swiss albino mouse assessed as induction of sedation at 100 mg/kg, ip after 0.5 hrs during maximal electroshock seizure test. The format is organism-based. The arrangement: dose 100 mg/kg, route intraperitoneal. The settings on record: in vivo.
The test system of data set [16] is Mus musculus. In words: Anticonvulsant activity in Swiss albino mouse assessed as reduction in electrical stimulus-induced seizures at 300 mg/kg, ip after 4 hrs by maximal electroshock seizure test. It counts as functional, organism-based. The arrangement: dose 300 mg/kg. In a few lines:
as §1

The subject of data set [17] is Mus musculus. The data set is described as follows: Toxicity in Swiss albino mouse assessed as induction of myoclonic jerks at 300 mg/kg, ip after 0.5 hrs during subcutaneous pentylenetetrazole seizure test. The format is organism-based. Further details: dose 300 mg/kg.

Turning to `CCOC(=O)Nc1ccc(N2CCN(c3ccc(C)cc3)CC2)cc1`, the outcome with Mus musculus [1] was inactive. Further, the MED50 came out at 100 mg/kg in the data set with Mus musculus [2], 30 mg/kg in the data set on Mus musculus [4] and 100 mg/kg in the data set with Mus musculus [6]. Also, the TD50 at 0.5 h in data set [3] was 100 mg/kg. For the same compound, the TD50 at 4 h in [5] was 100 mg/kg. Besides, the Activity result in the data set with Mus musculus [7] was “Toxic”.

Consider `CCOC(=O)Nc1ccc(N2CCN(C(c3ccc(F)cc3)c3ccc(F)cc3)CC2)cc1`, for which the MED50 in the data set on Mus musculus [8] was determined as 100 mg/kg; in the data set with Mus musculus [6] it was 300 mg/kg. Moreover, the result with Mus musculus [9] and in the data set on Mus musculus [12] was inactive. Also, the values for the Activity entry with Mus musculus [10], with Mus musculus [11] and with Mus musculus [13] were “Toxic”, “Non-toxic” and “Non-toxic”, respectively.

As for `CCOC(=O)Nc1ccc(N2CCN(c3ccc(C(F)(F)F)cc3)CC2)cc1`, the result in the data set with Mus musculus [1] and in the data set with Mus musculus [16] was inactive. In addition, the MED50 with Mus musculus [2] stood at 300 mg/kg; with Mus musculus [4], 100 mg/kg. The Activity result in the data set on Mus musculus [14] and in the data set on Mus musculus [15] was “Toxic” in each case.

In the case of `CCOC(=O)Nc1ccc(N2CCN(Cc3ccc4c(c3)OCO4)CC2)cc1`, the result with Mus musculus [1], in the data set with Mus musculus [9] and with Mus musculus [16] was inactive. The MED50 in the data set on Mus musculus [2] stood at 300 mg/kg. Moreover, the figures for the Activity result in the data set with Mus musculus [17], in the data set with Mus musculus [11] and in the data set with Mus musculus [13] were “Toxic”, “Non-toxic” and “Non-toxic”, respectively.
